A word on the MIC: it is the lowest concentration that inhibits growth of the organism. One may read the HC50 as the concentration giving 50% haemolysis.

Data set [1] concerns Cell membrane. The data set can be described thus: Disruption of cell membrane in methicillin resistant Staphylococcus aureus ATCC BAA 1556 assessed as increase in PI fluorescence intensity at MIC measured after 1 hrs by PI staining based flow cytometric analysis. Format: subcellular. Summed up:
(§1)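 Mid-log cells grown in Mueller Hinton broth, washed in 10 mM Tris pH 7.4, 10^7 CFU/mL, treated at MIC and 4× MIC for 1 h. Pelleted, washed, PI-stained for 15 min at 37 °C in the dark, then counted by flow cytometry for % PI-positive cells. PBS-treated cells as negative control, 10% Triton X-100 as positive control. Run in triplicate; two-tailed unpaired t-test.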
Background: A flow cytometer gives signals particle by particle.

In data set [2] the test system is Cell membrane. The data set can be described thus: Disruption of cell membrane in methicillin resistant Staphylococcus aureus ATCC BAA 1556 assessed as increase in PI fluorescence intensity at 4 times of MIC measured after 1 hrs by PI staining based flow cytometric analysis. The method in brief:
as §1

Data set [3] relates to Cell membrane. Briefly: Disruption of cell membrane in Escherichia coli ATCC BAA-2452 assessed as increase in PI fluorescence intensity at 4 times of MIC measured after 1 hrs by PI staining based flow cytometric analysis. Format: subcellular. The method in brief: (§2)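 Mid-log E. coli ATCC BAA-2452 grown in Mueller Hinton broth, washed thrice and resuspended at 10^7 CFU/mL in 10 mM Tris pH 7.4. […] Controls: PBS (negative) and 10% Triton X-100 (positive). Triplicate; two-tailed unpaired t-test.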

In data set [4] the test system is Cell membrane. Briefly: Disruption of cell membrane in Escherichia coli ATCC BAA-2452 assessed as increase in PI fluorescence intensity at MIC measured after 1 hrs by PI staining based flow cytometric analysis. Format: subcellular. The method in brief: as §2
Data set [5] relates to Staphylococcus aureus. The data set can be described thus: Antibacterial activity against methicillin resistant Staphylococcus aureus ATCC BAA 1556 assessed as fold increase in MIC incubated for 24 hrs in presence of Na+ ions by CLSI based broth microdilution method. Format: functional. The method in brief: (§3)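 CLSI broth microdilution. Overnight cultures diluted in cation-adjusted Mueller Hinton broth to 10^6 CFU/mL, mixed 1:1 with 2-fold serial peptide dilutions, 24 h at 37 °C. […] MIC is the lowest concentration inhibiting growth. Three independent assays in triplicate.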
A general note: Broth dilution looks for growth in wells or tubes with falling amounts of substance.

The subject of data set [6] is Escherichia coli. Briefly: Antibacterial activity against Escherichia coli ATCC 25922 assessed as fold increase in MIC incubated for 24 hrs in presence of Na+ ions by CLSI based broth microdilution method. Format: functional. Summed up:
(§4)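 E. coli MICs by CLSI broth microdilution in cation-adjusted Mueller Hinton broth. […] Inoculum was 10^6 CFU/mL with 2-fold serial peptide dilutions, incubated 24 h at 37 °C. MIC is the lowest concentration inhibiting growth. Three independent assays, each in triplicate.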

Data set [7] concerns Staphylococcus aureus. Briefly: Antibacterial activity against methicillin resistant Staphylococcus aureus ATCC BAA 1556 assessed as fold increase in MIC incubated for 24 hrs in presence of K+ ions by CLSI based broth microdilution method. Format: functional. Summed up: as §3
In data set [8] the test system is Staphylococcus aureus. Briefly: Antibacterial activity against methicillin resistant Staphylococcus aureus ATCC BAA 1556 assessed as fold increase in MIC incubated for 24 hrs in presence of NH4+ ions by CLSI based broth microdilution method. Format: functional. The method in brief: as §3
Data set [9] deals with Staphylococcus aureus. Briefly: Antibacterial activity against methicillin resistant Staphylococcus aureus ATCC BAA 1556 assessed as fold increase in MIC incubated for 24 hrs in presence of Ca2+ ions by CLSI based broth microdilution method. Format: functional. Summed up: as §3
In data set [10] the test system is Staphylococcus aureus. The data set can be described thus: Antibacterial activity against methicillin resistant Staphylococcus aureus ATCC BAA 1556 assessed as fold increase in MIC incubated for 24 hrs in presence of Mg2+ ions by CLSI based broth microdilution method. Format: functional. The method in brief: as §3
Data set [11] relates to Escherichia coli. The data set can be described thus: Antibacterial activity against Escherichia coli ATCC 25922 assessed as fold increase in MIC incubated for 24 hrs in presence of K+ ions by CLSI based broth microdilution method. Format: functional. Summed up: as §4
Data set [12] concerns Escherichia coli. The data set can be described thus: Antibacterial activity against Escherichia coli ATCC 25922 assessed as fold increase in MIC incubated for 24 hrs in presence of NH4+ ions by CLSI based broth microdilution method. Format: functional. Summed up: as §4
For data set [13], the system named is Escherichia coli. Briefly: Antibacterial activity against Escherichia coli ATCC 25922 assessed as fold increase in MIC incubated for 24 hrs in presence of Ca2+ ions by CLSI based broth microdilution method. Format: functional. The method in brief: as §4
Data set [14] relates to Escherichia coli. The data set can be described thus: Antibacterial activity against Escherichia coli ATCC 25922 assessed as fold increase in MIC incubated for 24 hrs in presence of Mg2+ ions by CLSI based broth microdilution method. Format: functional. Summed up:
as §4

Data set [15] deals with Staphylococcus aureus. The data set can be described thus: Bactericidal activity against methicillin resistant Staphylococcus aureus ATCC BAA 1556 assessed as inhibition of bacterial growth at 4 times of MIC incubated for 3 hrs by Time kill assay. Format: functional. The method in brief: (§5)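 Aliquots taken every 30 min for 4 h and plated on agar for viable colony counts. Two independent experiments in triplicate.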

For data set [16], the system named is Lipid bilayer. Briefly: Induction of membrane disruption in mammalian membrane mimic DOPC/cholesterol (10:1) large unilamellar vesicles assessed as induction of dye leakage at 50 ug/ml measured after 100 mins by calcein dye based analysis. Format: cell membranes. The note with it: dose 50.0 µg/ml. Summed up:
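LUVs loaded with calcein: DOPC/DOPG 7:3 w/w (bacterial mimic) or DOPC/cholesterol 10:1 w/w (mammalian mimic). Mixed 1:1 by volume with peptide at 5, 10, 20, 30 or 50 μg/mL. Fluorescence (ex 490/em 520 nm) read every 10 min for 100 min. Leakage expressed relative to 10% Triton X-100 lysis (100%), after subtracting liposome background. Triplicate.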

In data set [17] the test system is Klebsiella pneumoniae. Briefly: Antibacterial activity against Klebsiella pneumoniae ATCC BAA 1705 assessed as inhibition of bacterial growth incubated for 24 hrs by CLSI based broth microdilution method. Format: functional. The note with it: read-out: MIC.
For data set [18], the system named is Escherichia coli. Briefly: Antibacterial activity against Escherichia coli ATCC 25922 assessed as inhibition of bacterial growth incubated for 24 hrs by CLSI based broth microdilution method. Format: functional.
In data set [19] the test system is Pseudomonas aeruginosa. The data set can be described thus: Antibacterial activity against Pseudomonas aeruginosa […] assessed as inhibition of bacterial growth incubated for 24 hrs by CLSI based broth microdilution method. Format: functional.
For data set [20], the system named is Erythrocyte. Briefly: Hemolytic activity in human RBC incubated for 2 hrs by spectrophotometrical analysis. Format: toxicity, cell-based. Summed up:
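Human erythrocytes (4% suspension in PBS) mixed 1:1 with 2-fold serial peptide dilutions, 2 h at 37 °C without agitation. After centrifugation, supernatant hemoglobin read at 567 nm. 0% hemolysis set by PBS, 100% by 1% Triton X-100. HC50 is the concentration giving 50% hemolysis.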

The subject of data set [21] is Staphylococcus aureus. The data set can be described thus: Antibacterial activity against methicillin resistant Staphylococcus aureus ATCC BAA 1556 assessed as inhibition of bacterial growth incubated for 24 hrs by CLSI based broth microdilution method. Format: functional.
The subject of data set [22] is Staphylococcus aureus. The data set can be described thus: Antibacterial activity against Staphylococcus aureus ATCC 29213 assessed as inhibition of bacterial growth incubated for 24 hrs by CLSI based broth microdilution method. Format: functional.
For data set [23], the system named is Escherichia coli. The data set can be described thus: Bactericidal activity against […] Escherichia coli ATCC BAA 2452 assessed as inhibition of bacterial growth at 4 times of MIC incubated for 2.5 hrs by Time kill assay. Format: functional. Summed up:
as §5

“And” between values parts separate entries of the source, which are not always exact repeats. Equal values may be shown once. The source made the active and inactive calls. The rule behind the calls is not given here. Where a SMILES comes first, the peptide text is derived from it. Bridges are numbered along the chain shown (N, C = ends). [ ]: non-standard residue; d: D form. The star is where a group is joined. X1 = CC[C@H](C)CCCCC(=O)*; dDab = NCC[C@@H](N)C(=O)O; Dab = NCC[C@H](N)C(=O)O

On to `CC[C@H](C)CCCCC(=O)N[C@@H](CCN)C(=O)N[C@H](C(=O)N[C@@H](CCN)C(=O)N[C@H]1CCNC(=O)[C@H]([C@@H](C)O)NC(=O)[C@H](CCN)NC(=O)[C@H](CCN)NC(=O)[C@H](CC(C)C)NC(=O)[C@@H](Cc2ccccc2)NC(=O)[C@@H](CCN)NC1=O)[C@@H](C)O` (X1-[Dab]T[Dab][Dab][dDab][dF]L[Dab][Dab]T; lactam 4-C), for which the result in data set [1], in [2], in data set [3] and in data set [4] was inactive.

Regarding H-KWIKKWIKWWKK-NH2, the “fold change (FC)” value in data set [5], in [6], in data set [7], in data set [8], in [9] and in data set [10] was 2 each time. Besides, the “fold change (FC)” value in data set [11], in [12], in [13] and in data set [14] was 2 in each case.

With `CCCCCCCCCC(=O)N[C@@H](Cc1c[nH]c2ccccc12)C(=O)N[C@H](CC(N)=O)C(=O)N[C@@H](CC(=O)O)C(=O)N[C@@H]1C(=O)NCC(=O)N[C@@H](CCCN)C(=O)N[C@@H](CC(=O)O)C(=O)N[C@H](C)C(=O)N[C@@H](CC(=O)O)C(=O)NCC(=O)N[C@H](CO)C(=O)N[C@@H]([C@H](C)CC(=O)O)C(=O)N[C@@H](CC(=O)c2ccccc2N)C(=O)O[C@@H]1C`, the “inhibition (INH)” value in [15] was determined as 100%. Besides, in data set [16], the Activity was 7%. In addition, the outcome in data set [1], in data set [2], in data set [3] and in data set [4] was inactive.

H-RWIRRWIRWWRR-NH2: the MIC in data set [17] was 12.5 mg/L. Further, the “fold change (FC)” value in [5], in [6], in data set [7], in data set [8], in [9] and in data set [10] was 2 throughout. Further, the “fold change (FC)” value in data set [11], in data set [12], in data set [13] and in [14] was 2 each time.

For the compound Ac-RWARRWARWWRR-NH2, the minimal inhibitory concentration (MIC) in [18] is 100 mg/L; in data set [19], 100 mg/L; in [17], above 100 mg/L. For the same compound, in data set [20], the HC50 is 110 ug ml-1 and 58.4 µM.

On to H-RAWRRWARAW-NH2, for which the MIC in data set [21] is > 100 µg/mL and > 70.7 µM; in data set [22] it was > 100 µg/mL and > 70.7 µM; in data set [18] it was > 100 µg/mL and > 70.7 µM; in [19], above 100 mg/L; in data set [17] it was above 100 mg/L.

In the case of `CC[C@H](C)CCCCC(=O)N[C@@H](CCN)C(=O)N[C@H](C(=O)N[C@@H](CCN)C(=O)N[C@H]1CCNC(=O)[C@H]([C@@H](C)O)NC(=O)[C@H](CCN)NC(=O)[C@H](CCN)NC(=O)[C@H](CC(C)C)NC(=O)[C@@H](Cc2ccccc2)NC(=O)[C@H](CCN)NC1=O)[C@@H](C)O` (X1-[Dab]T[Dab][Dab][Dab][dF]L[Dab][Dab]T; lactam 4-C), in data set [23], the “inhibition (INH)” value was 100%.

The values are drawn from ChEMBL document CHEMBL5316289, “Structure-Based Rational Design of Small α-Helical Peptides with Broad-Spectrum Activity against Multidrug-Resistant Pathogens” (J Med Chem, 2023).
